Source: PubChem (several laboratories)
Only a selection was taken, and hits are over-represented in it overall.
Calb biofilm kill: clotrimazole potentiators killing C. albicans biofilm, primary screen, 4-compound mixtures; C. albicans biofilm persisters + clotrimazole, fluorescence viability; primary screen in compound mixtures of four per well; inhibition, % at 7.6 µM; hit rate 0.02% among 120,000; AID 1242, 2008;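 active means inhibition above 30.3% in the primary screen of four-compound pools, then above 30% when the compound was retested; inconclusive means passed the primary limit but could not be retested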;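 further: compounds exposed to preformed 24 h biofilms for 48 h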
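Assay system: C. albicans biofilms / Medium: RPMI/MOPS medium, pH 7.0 / Schedule: biofilm formation 24 h, compound exposure 48 h, 37 °C / Measured by: Alamar Blue fluorescence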
Pf gametocyte: late stage P. falciparum gametocyte viability inhibitors, primary screen, ATP luminescence, HTS; P. falciparum stage V gametocytes, 24 h; inhibition, % at 10.9 µM; hit rate 0.065% among 150,000; AID 743093, 2013;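 active means inhibition above the mean plus 3 SD of compounds within the control limits, set per campaign, cut at about 38% in these data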
ROMK mod: ROMK potassium channel modulators, primary screen, cell-based, thallium flux, MLSMR library. Tet-inducible ROMK, thallium flux fluorescence; actives lie on both sides. hit rate 2% among 130,000. B-score at 10 µM;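 active means signal ratio slope over the read window, or its plate-corrected B-score, at least 3 SD from the plate mean, either direction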;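 further: B-score of the F/F0 ratio slope over 7 to 12 s after thallium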
Target sequence (P48048 whole entry, looked up): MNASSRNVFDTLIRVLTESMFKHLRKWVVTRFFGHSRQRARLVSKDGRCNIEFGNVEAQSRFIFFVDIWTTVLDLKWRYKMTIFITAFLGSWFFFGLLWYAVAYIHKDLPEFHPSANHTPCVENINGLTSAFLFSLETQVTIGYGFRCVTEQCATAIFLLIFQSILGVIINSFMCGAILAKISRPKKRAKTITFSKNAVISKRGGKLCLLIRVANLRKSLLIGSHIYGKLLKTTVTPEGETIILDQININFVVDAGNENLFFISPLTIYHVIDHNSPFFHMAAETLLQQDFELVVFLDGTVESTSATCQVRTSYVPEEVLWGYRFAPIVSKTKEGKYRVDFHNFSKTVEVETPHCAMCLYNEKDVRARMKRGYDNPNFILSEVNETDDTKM
ROMK retest: ROMK channel modulator hit retest, confirmation, cell-based, thallium flux, duplicate, resupplied hits; hit rate 54% among 3,000; fluorescence ratio; stronger effect = lower value; normalized thallium flux (F/F0 slope) at 10 µM; shares compounds with ROMK mod;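 active means Flux at 10 µM at least 3 SD below or above vehicle control mean in one or both replicates; inconclusive means no clear call, values can overlap the other calls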
Large screens that a line does not name were inactive (follow-up assays come after a bar, where shown).

Cc1nc(Nc2ccccc2)sc1-c1ccccc1	none
CCn1c(=N)n(CC(O)COc2ccc(C)cc2)c2ccccc21 (stereo not drawn)	none (no result: ROMK mod)
Cn1c(O)c(C=Nc2ccc(Br)cc2)sc1=O	none
CC(NO)/C(=N\O)c1cccs1 (stereo not drawn)	none (no result: Calb biofilm kill)
CC(C)(C)C(=O)NCCc1nc2ccccc2n1CC(=O)c1ccc(Cl)cc1	none (no result: Pf gametocyte)
O=c1cc(-c2ccccc2Cl)oc2c(NS(=O)(=O)c3cccs3)ccc(O)c12	none (no result: Pf gametocyte, ROMK mod)
CCC(C)(C)NC(=O)C(c1cccn1C)N(C(=O)Cn1nnc2ccccc21)c1ccc(OC)cc1OC (stereo not drawn)	ROMK mod -3.55 (no result: Pf gametocyte) | ROMK retest 0.0511
O=C(NCc1ccco1)C(c1ccncc1)N(C(=O)Cc1cccs1)c1ccccc1 (stereo not drawn)	none
Cc1nc2nc(SCc3ccccc3)[nH]n2c(=O)c1CCC(C)C	none (no result: Calb biofilm kill, ROMK mod)
COc1ccc(C(=O)NC2CC3CCCC(C2)N3Cc2ccccc2)cc1OC (stereo not drawn)	none (no result: Calb biofilm kill, ROMK mod)
COc1cccc(/C=N/n2c(=S)n(C)c3ccccc32)c1OC	none (no result: Calb biofilm kill)
CC(NC(=O)CCc1nnc(-c2ccccc2)o1)c1ccccc1 (stereo not drawn)	none
Cc1ccc(S(=O)(=O)NCCC2(C(C)C)CCOC(C)(C)C2)cc1 (stereo not drawn)	none (no result: Calb biofilm kill, Pf gametocyte)
NC(=O)c1cc([N+](=O)[O-])cc2c1C=Cc1ccccc1O2	none (no result: Pf gametocyte)
Cc1nn(CC(=O)NCc2cc3ccccc3[nH]2)c(C)c1[N+](=O)[O-]	none
CCCCn1c(=N)n(CCOc2ccc(C)cc2)c2ccccc21	ROMK mod -3.5 (no result: Pf gametocyte) | ROMK retest 0.0505
C[C@@]12CCC=C[C@H]1[C@H](c1ccc(C(F)(F)F)cc1)N(Cc1ccccc1)C2=O	none (no result: ROMK mod)
c1ccc(CCc2cc3ccccc3[nH]2)cc1	none (no result: Calb biofilm kill, ROMK mod)
COc1cccc(/C=N/n2c(C)nc3ccccc32)c1OC	none (no result: Calb biofilm kill) | ROMK retest inactive
O=C(O)C(Cc1ccccc1)N1C(=O)/C(=C/c2ccccc2)SC1=S (stereo not drawn)	none
COc1ccccc1OCC(O)Cn1c(=N)n(Cc2ccccc2)c2ccccc21 (stereo not drawn)	ROMK mod -7.83 (no result: Calb biofilm kill) | ROMK retest 0.0479
CCN1C[C@@H]2[C@@H]3C(=O)N(C)C(=O)[C@@H]3[C@](CC)(C1=O)N2C(=O)c1ccccc1	none (no result: Calb biofilm kill, ROMK mod)
CCc1nnc(NS(=O)(=O)c2ccc(N/C=C/C(=O)c3ccc(OC)cc3)cc2)s1	ROMK mod 4.13 | ROMK retest inactive
Cc1ccccc1OCC(O)Cn1c(=N)n(Cc2ccccc2)c2ccccc21 (stereo not drawn)	Calb biofilm kill 30.4, ROMK mod -4.65 | ROMK retest 0.0497
Cc1ccc(S(=O)(=O)/N=C2/C=C(Sc3ncn[nH]3)C(=O)c3ccccc32)cc1	none (no result: Pf gametocyte, ROMK mod)
Cc1nc2ncnn2c(N2CCN(C(c3ccccc3)c3ccccc3)CC2)c1C	none (no result: Calb biofilm kill)
COc1ccc(/C=C2\CCCc3c2nc2ccccc2c3C(=O)OCC(=O)c2c(N)n(C)c(=O)n(C)c2=O)cc1	none (no result: Pf gametocyte)
CSc1cccc(CN2CCC(CO)(Cc3cccc(C(F)(F)F)c3)CC2)c1	ROMK mod -3.51 | ROMK retest 0.0628
CCCCCC(=O)NC(=S)Nc1cccc(-c2nc3ncccc3o2)c1	none (no result: ROMK mod)
O=C(O)/C=C/c1cn(-c2ccccc2)nc1-c1ccc(-c2ccc([N+](=O)[O-])cc2)o1	none (no result: ROMK mod)
O=C(CSCC(=O)N1CCCCC1)Nc1nc(-c2ccc(Cl)s2)cs1	none (no result: Calb biofilm kill, Pf gametocyte, ROMK mod) | ROMK retest inconclusive
O=C(NCC1COc2ccccc2O1)C1CCN(S(=O)(=O)c2cccc3nsnc23)CC1 (stereo not drawn)	none (no result: Calb biofilm kill, ROMK mod)
COc1ccccc1Cn1c(CCCO)nc2ccccc21	ROMK mod -3.75 (no result: Calb biofilm kill) | ROMK retest inconclusive
COc1ccc(CCn2c(=O)c3cccnc3n(Cc3ccc([N+](=O)[O-])cc3)c2=O)cc1OC	none
CCOC(=O)C[n+]1c(C)ccc2c1CCC2	none
CC1(C)Cc2c(sc3[nH]c(=S)n(Cc4ccco4)c(=O)c23)CO1	none (no result: Calb biofilm kill, Pf gametocyte)
CCCn1c(=N)n(CC(O)COc2ccc(C)cc2)c2ccccc21 (stereo not drawn)	none (no result: ROMK mod)
CC1CCN(CCCn2c(=S)[nH]c3c(sc4ccccc43)c2=O)CC1	none
Cc1cc(C)n(-c2n[nH]c(=O)c3ccccc23)n1	none (no result: ROMK mod)
Cc1cc(N2CCN(C(c3ccccc3)c3ccccc3)CC2)n2ncnc2n1	ROMK mod 1.54 (no result: Calb biofilm kill) | ROMK retest inconclusive
Cc1cc(N2CCN(c3cccc(C(F)(F)F)c3)CC2)n2ncnc2n1	none (no result: Calb biofilm kill)
CC(=O)C[C@@H](O)CC(=O)[C@@H]1OC(=O)CCCCCCc2ccccc21	none (no result: Calb biofilm kill, ROMK mod)
COc1ccc(-c2cc3nc4ccccc4n3c(N)c2C#N)cc1	none (no result: ROMK mod)
CCOC(=O)[C@@H](C)N(C(=O)OC(C)(C)C)S(=O)(=O)N(Cc1ccccc1)[C@H](C(=O)OC)C(C)C	none (no result: Calb biofilm kill, ROMK mod)
Cc1[nH][nH]c(=O)c1C(c1c(C)[nH][nH]c1=O)c1cn(C)c2ccccc12	none (no result: Pf gametocyte)
Cc1nc2ncccn2c1-c1csc(Nc2ccccc2)n1	none
Clc1ccc(Cl)c(OCCN2CCCC2)c1	none (no result: Calb biofilm kill, ROMK mod)
COc1ccc(C(=O)NN(C)c2nc(C(F)(F)F)nc3ccccc23)cc1	ROMK mod 3.47 | ROMK retest inactive
Oc1c(C=C2N=c3ccccc3=N2)sc(=S)n1-c1ccccc1	none
CCOc1ccc(C(=O)/C=C/Nc2ccc(S(=O)(=O)Nc3onc(C)c3C)cc2)cc1	ROMK mod 2.75 | ROMK retest inactive
CCC1C2CN(C(C)=O)CC=C2C(C#N)=C(N)C1(C#N)C#N (stereo not drawn)	none (no result: Calb biofilm kill, ROMK mod)
Cc1ccnc(NS(=O)(=O)c2cnc(Cl)c(Br)c2)c1	none (no result: Pf gametocyte, ROMK mod)
CCCCCn1c(=N)n(CC(O)COc2ccccc2OC)c2ccccc21 (stereo not drawn)	none (no result: Pf gametocyte, ROMK mod) | ROMK retest 0.0475
O=C1c2[nH]nc(-c3ccccc3O)c2C(c2cccc(Cl)c2)N1CC1CCCO1 (stereo not drawn)	ROMK mod -2.42 (no result: Calb biofilm kill) | ROMK retest 0.0521
CCCCn1c(=N)n(CC(O)COc2cccc(C)c2)c2ccccc21 (stereo not drawn)	ROMK mod -5.78 (no result: Calb biofilm kill) | ROMK retest 0.0511
N#CC1=C(N)OC2=C(CCc3ccccc32)C1c1ccccc1 (stereo not drawn)	none
COc1ccc(/C=N/n2c(SC)nnc2-c2ccccc2)c(OC)c1OC	ROMK mod 3.36 (no result: Calb biofilm kill, Pf gametocyte) | ROMK retest inactive
COc1ccccc1N=Cc1c(C)c(C#N)c2[nH]c3ccccc3n2c1=O	ROMK mod -3.27 | ROMK retest 0.0666
O=C(CNc1cccc(C(F)(F)F)c1)N/N=C/c1ccccc1C(=O)O	none (no result: ROMK mod)
NNC(=O)c1cc2c(N3CCC(Cc4ccccc4)CC3)ncnc2s1	ROMK mod -4.52 | ROMK retest inactive
Cc1nc2ccccc2n1CC(O)COc1ccccc1Cl (stereo not drawn)	none | ROMK retest 0.0573
Cc1cc(N2CCN(c3nc4ccccc4s3)CC2)n2ncnc2n1	none (no result: Calb biofilm kill, ROMK mod) | ROMK retest 0.0642
CC12COC3(C(=O)Nc4ccc5ccccc5c4)CC1CCC32C (stereo not drawn)	none
Cc1ccc(CNCC(=O)Nc2cccc(S(=O)(=O)NC3=NCCCCC3)c2)cc1	ROMK mod -2.62 | ROMK retest 0.0641
Cc1noc(NS(=O)(=O)c2ccc(N/C=C\C(=O)c3ccc(Br)cc3)cc2)c1C	ROMK mod 6.02 | ROMK retest 0.0987
Nc1ccc2c(c1)Oc1ccccc1C=C2	ROMK mod -3.17 | ROMK retest inactive
O=c1cc(N2CCOCC2)cnn1-c1ccccc1	none
